Consider 26 molecules from ChEMBL document CHEMBL1154531, “Synthesis and structure-activity studies of novel homomorpholine oxazolidinone antibacterial agents” (Bioorg Med Chem Lett, 2009).

In brackets after ≈: the same amount, converted by molar mass.

A word on the IC50: it is the concentration that inhibits the measured activity by half. Low readings indicate inhibition by little substance, high ones a need for much substance. The MIC is the lowest concentration found to suppress growth. Low readings indicate inhibition by little substance, high ones a need for much substance.

What all share (format): functional
One experiment deals with Escherichia coli. As to the kind of experiment: Antibacterial activity against Escherichia coli by transcription-translation assay. An outline of the steps: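 Cell-free E. coli coupled in vitro transcription/translation system with a luciferase reporter as read-out.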
The subject of a further experiment is Enterococcus faecalis. Nature of the experiment: Antibacterial activity against Enterococcus faecalis MGH-2 EF1-1 by micro broth method. In short, it runs like this: (§1)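 Minimum inhibitory concentration determined by broth microdilution and reported in μg/mL.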
The test system of the next experiment is Staphylococcus aureus. As to the kind of experiment: Antibacterial activity against Staphylococcus aureus UC-76 SA-1 by micro broth method. An outline of the steps:
as §1

The subject of the next experiment is Streptococcus pneumoniae. Nature of the experiment: Antibacterial activity against Streptococcus pneumoniae SV1 SP-3 by micro broth method. An outline of the steps: as §1
The next experiment relates to Streptococcus pyogenes. Nature of the experiment: Antibacterial activity against Streptococcus pyogenes C-203 by micro broth method. In short, it runs like this: as §1

As to `CC(=O)NC[C@H]1CN(c2cc(F)c(N3CCCOCC3)c(F)c2F)C(=O)O1`, the IC50 in the experiment with Escherichia coli came out at 3.93 µM. In addition, the MIC is 2 µg/mL (≈ 5.16 µM) against Enterococcus faecalis, 2 µg/mL (≈ 5.16 µM) in the experiment on Staphylococcus aureus, 1 µg/mL (≈ 2.58 µM) against Streptococcus pneumoniae and 2 µg/mL (≈ 5.16 µM) in the experiment with Streptococcus pyogenes.

As for `O=C1O[C@@H](Cn2ccnn2)CN1c1ccc(N2CCCOCC2)cc1`, the minimal inhibitory concentration (MIC) with Enterococcus faecalis was 32 µg/mL (≈ 93.2 µM); in the experiment on Staphylococcus aureus it was 16 µg/mL (≈ 46.6 µM); with Streptococcus pneumoniae, 16 µg/mL (≈ 46.6 µM); in the experiment with Streptococcus pyogenes it was 8 µg/mL (≈ 23.3 µM).

On to `CNC(=O)[C@H]1CN(c2ccc(N3CCCOCC3)c(F)c2)C(=O)O1`, for which the minimal inhibitory concentration (MIC) came to 16 µg/mL (≈ 47.4 µM) against Enterococcus faecalis, 16 µg/mL (≈ 47.4 µM) in the experiment with Staphylococcus aureus, 8 µg/mL (≈ 23.7 µM) against Streptococcus pneumoniae and 8 µg/mL (≈ 23.7 µM) with Streptococcus pyogenes.

Consider `CC(C)(C)OC(=O)NC[C@H]1CN(c2ccc(N3CCCOCC3)c(F)c2)C(=O)O1`, for which the MIC in the experiment on Enterococcus faecalis amounted to 64 µg/mL (≈ 156 µM); in the experiment with Staphylococcus aureus, 32 µg/mL (≈ 78.2 µM); against Streptococcus pneumoniae, 32 µg/mL (≈ 78.2 µM); against Streptococcus pyogenes, 32 µg/mL (≈ 78.2 µM).

Consider `O=C1O[C@@H](Cn2ccnn2)CN1c1cc(F)c(N2CCCOCC2)c(F)c1`, for which the MIC came to 2 µg/mL (≈ 5.27 µM) with Enterococcus faecalis, 2 µg/mL (≈ 5.27 µM) in the experiment on Staphylococcus aureus, 2 µg/mL (≈ 5.27 µM) in the experiment on Streptococcus pneumoniae and 1 µg/mL (≈ 2.64 µM) against Streptococcus pyogenes.

On to `NC(=O)[C@H]1CN(c2ccc(N3CCCOCC3)cc2)C(=O)O1`, for which the MIC in the experiment on Enterococcus faecalis is 64 µg/mL (≈ 210 µM); against Staphylococcus aureus, 32 µg/mL (≈ 105 µM); in the experiment with Streptococcus pneumoniae it was 32 µg/mL (≈ 105 µM); against Streptococcus pyogenes, 64 µg/mL (≈ 210 µM).

With `CNC(=O)[C@H]1CN(c2cc(F)c(N3CCCOCC3)c(F)c2)C(=O)O1`, the midpoint of inhibition with Escherichia coli, the IC50, lay at 6.37 µM. Also, the MIC with Enterococcus faecalis was 8 µg/mL (≈ 22.5 µM); with Staphylococcus aureus, 4 µg/mL (≈ 11.3 µM); in the experiment on Streptococcus pneumoniae, 4 µg/mL (≈ 11.3 µM); in the experiment on Streptococcus pyogenes it was 4 µg/mL (≈ 11.3 µM).

Turning to `CC(=O)NC[C@H]1CN(c2ccc(N3CCCOCC3)cc2)C(=O)O1`, the MIC with Enterococcus faecalis was 16 µg/mL (≈ 48 µM); with Staphylococcus aureus, 8 µg/mL (≈ 24 µM); in the experiment on Streptococcus pneumoniae, 8 µg/mL (≈ 24 µM); against Streptococcus pyogenes, 8 µg/mL (≈ 24 µM).

In the experiment on Escherichia coli, `CNC(=O)[C@H]1CN(c2cc(F)c(N3CCCOCC3)c(F)c2F)C(=O)O1` yielded a 50% inhibitory concentration (IC50) of 18.9 µM. Also, the MIC against Enterococcus faecalis was 32 µg/mL (≈ 85.7 µM); with Staphylococcus aureus, 16 µg/mL (≈ 42.9 µM); with Streptococcus pneumoniae it was 16 µg/mL (≈ 42.9 µM); with Streptococcus pyogenes, 16 µg/mL (≈ 42.9 µM).

Consider `CCC(=O)NC[C@H]1CN(c2cc(F)c(N3CCCOCC3)c(F)c2)C(=O)O1`, for which the half-inhibitory concentration (IC50) in the experiment on Escherichia coli worked out at 2.1 µM. The minimal inhibitory concentration (MIC) against Enterococcus faecalis is 2 µg/mL (≈ 5.22 µM); against Staphylococcus aureus, 2 µg/mL (≈ 5.22 µM); against Streptococcus pneumoniae, 2 µg/mL (≈ 5.22 µM); against Streptococcus pyogenes it was 1 µg/mL (≈ 2.61 µM).

`CC(=O)NC[C@H]1CN(c2ccc(N3CCOCC3)c(F)c2)C(=O)O1` [LINEZOLID]: the MIC against Streptococcus pyogenes was 2 µg/mL (≈ 5.93 µM).

Regarding `COC(=O)NC[C@H]1CN(c2cc(F)c(N3CCCOCC3)c(F)c2)C(=O)O1`, the IC50 in the experiment with Escherichia coli was 1.9 µM. In addition, the MIC against Enterococcus faecalis was found to be 2 µg/mL (≈ 5.19 µM); in the experiment with Staphylococcus aureus, 2 µg/mL (≈ 5.19 µM); against Streptococcus pneumoniae, 1 µg/mL (≈ 2.59 µM); with Streptococcus pyogenes it was 1 µg/mL (≈ 2.59 µM).

For `CC(=O)NC[C@H]1CN(c2cc(F)c(N3CCCOCC3)c(F)c2)C(=O)O1`, the IC50 in the experiment on Escherichia coli came to 1.67 µM. The MIC in the experiment with Enterococcus faecalis came to 1 µg/mL (≈ 2.71 µM); with Staphylococcus aureus, 2 µg/mL (≈ 5.41 µM); in the experiment with Streptococcus pneumoniae it was 1 µg/mL (≈ 2.71 µM); in the experiment with Streptococcus pyogenes, 1 µg/mL (≈ 2.71 µM).

For the molecule `COC(=O)NC[C@H]1CN(c2ccc(N3CCCOCC3)cc2)C(=O)O1`, the MIC against Enterococcus faecalis came to 16 µg/mL (≈ 45.8 µM); against Staphylococcus aureus it was 16 µg/mL (≈ 45.8 µM); with Streptococcus pneumoniae it was 16 µg/mL (≈ 45.8 µM); in the experiment on Streptococcus pyogenes, 8 µg/mL (≈ 22.9 µM).

In the experiment with Escherichia coli, `CC(=O)NC[C@H]1CN(c2ccc(N3CCCOCC3)c(F)c2)C(=O)O1` had an IC50 of 2.3 µM. For the same molecule, the MIC against Enterococcus faecalis stood at 2 µg/mL (≈ 5.69 µM); in the experiment with Staphylococcus aureus it was 4 µg/mL (≈ 11.4 µM); in the experiment on Streptococcus pneumoniae, 2 µg/mL (≈ 5.69 µM); in the experiment with Streptococcus pyogenes, 2 µg/mL (≈ 5.69 µM).

In turn, `NC(=O)[C@H]1CN(c2cc(F)c(N3CCCOCC3)c(F)c2)C(=O)O1` showed an IC50 in the experiment with Escherichia coli of 5.87 µM. The MIC against Enterococcus faecalis amounted to 8 µg/mL (≈ 23.4 µM); against Staphylococcus aureus it was 4 µg/mL (≈ 11.7 µM); against Streptococcus pneumoniae, 4 µg/mL (≈ 11.7 µM); against Streptococcus pyogenes it was 4 µg/mL (≈ 11.7 µM).

With `Cl.NC[C@H]1CN(c2ccc(N3CCCOCC3)c(F)c2)C(=O)O1`, the MIC in the experiment on Enterococcus faecalis, in the experiment on Staphylococcus aureus, against Streptococcus pneumoniae and in the experiment on Streptococcus pyogenes was > 64 µg/mL each time.

Regarding `O=C1O[C@@H](CO)CN1c1cc(F)c(N2CCCOCC2)c(F)c1`, the MIC against Enterococcus faecalis stood at 8 µg/mL (≈ 24.4 µM); against Staphylococcus aureus, 4 µg/mL (≈ 12.2 µM); with Streptococcus pneumoniae it was 4 µg/mL (≈ 12.2 µM); against Streptococcus pyogenes, 2 µg/mL (≈ 6.09 µM).

Consider `NC(=O)[C@H]1CN(c2ccc(N3CCCOCC3)c(F)c2)C(=O)O1`, for which the minimal inhibitory concentration (MIC) against Enterococcus faecalis was 16 µg/mL (≈ 49.5 µM); in the experiment with Staphylococcus aureus, 8 µg/mL (≈ 24.7 µM); against Streptococcus pneumoniae it was 16 µg/mL (≈ 49.5 µM); in the experiment with Streptococcus pyogenes, 8 µg/mL (≈ 24.7 µM).

As to `CNC(=O)[C@H]1CN(c2ccc(N3CCCOCC3)cc2)C(=O)O1`, the MIC was found to be 64 µg/mL (≈ 200 µM) against Enterococcus faecalis, 32 µg/mL (≈ 100 µM) against Staphylococcus aureus, 32 µg/mL (≈ 100 µM) in the experiment with Streptococcus pneumoniae and 32 µg/mL (≈ 100 µM) in the experiment with Streptococcus pyogenes.

On to `CC(C)(C)OC(=O)NC[C@H]1CN(c2cc(F)c(N3CCCOCC3)c(F)c2)C(=O)O1`, for which the MIC against Enterococcus faecalis was 32 µg/mL (≈ 74.9 µM); in the experiment with Staphylococcus aureus, 8 µg/mL (≈ 18.7 µM); against Streptococcus pneumoniae, 16 µg/mL (≈ 37.4 µM); against Streptococcus pyogenes it was 8 µg/mL (≈ 18.7 µM).

With `C#Cc1cn(C[C@H]2CN(c3cc(F)c(N4CCCOCC4)c(F)c3)C(=O)O2)nn1`, the minimal inhibitory concentration (MIC) with Enterococcus faecalis turned out to be 2 µg/mL (≈ 4.96 µM); against Staphylococcus aureus it was 4 µg/mL (≈ 9.92 µM); with Streptococcus pneumoniae it was 2 µg/mL (≈ 4.96 µM); against Streptococcus pyogenes it was 2 µg/mL (≈ 4.96 µM).

Regarding `CC(C)(C)OC(=O)NC[C@H]1CN(c2ccc(N3CCCOCC3)cc2)C(=O)O1`, the MIC with Enterococcus faecalis worked out at 32 µg/mL (≈ 81.7 µM); against Staphylococcus aureus it was 16 µg/mL (≈ 40.9 µM); against Streptococcus pneumoniae, 16 µg/mL (≈ 40.9 µM); in the experiment on Streptococcus pyogenes, 32 µg/mL (≈ 81.7 µM).

`O=C1O[C@@H](CO)CN1c1ccc(N2CCCOCC2)cc1`: the MIC in the experiment with Enterococcus faecalis, in the experiment on Staphylococcus aureus, in the experiment on Streptococcus pneumoniae and in the experiment with Streptococcus pyogenes was > 64 µg/mL throughout.

On to `NC(=O)[C@H]1CN(c2cc(F)c(N3CCCOCC3)c(F)c2F)C(=O)O1`, for which, in the experiment on Escherichia coli, inhibition was half-maximal at 23.4 µM (IC50). Besides, the MIC in the experiment with Enterococcus faecalis is 32 µg/mL (≈ 89.1 µM); in the experiment on Staphylococcus aureus it was 16 µg/mL (≈ 44.5 µM); against Streptococcus pneumoniae it was 16 µg/mL (≈ 44.5 µM); with Streptococcus pyogenes, 16 µg/mL (≈ 44.5 µM).

Take `C[Si](C)(C)C#Cc1cn(C[C@H]2CN(c3cc(F)c(N4CCCOCC4)c(F)c3)C(=O)O2)nn1`: the MIC was > 32 µg/mL with Enterococcus faecalis, > 32 µg/mL with Staphylococcus aureus, 4 µg/mL (≈ 8.41 µM) in the experiment with Streptococcus pneumoniae and 2 µg/mL (≈ 4.21 µM) in the experiment on Streptococcus pyogenes.
